Published values collected from several papers.
Target: Serine/threonine-protein kinase LATS1 (LATS1, Homo sapiens, UniProt O95835)
Sequence (O95835 1-1130, as in one of the studies): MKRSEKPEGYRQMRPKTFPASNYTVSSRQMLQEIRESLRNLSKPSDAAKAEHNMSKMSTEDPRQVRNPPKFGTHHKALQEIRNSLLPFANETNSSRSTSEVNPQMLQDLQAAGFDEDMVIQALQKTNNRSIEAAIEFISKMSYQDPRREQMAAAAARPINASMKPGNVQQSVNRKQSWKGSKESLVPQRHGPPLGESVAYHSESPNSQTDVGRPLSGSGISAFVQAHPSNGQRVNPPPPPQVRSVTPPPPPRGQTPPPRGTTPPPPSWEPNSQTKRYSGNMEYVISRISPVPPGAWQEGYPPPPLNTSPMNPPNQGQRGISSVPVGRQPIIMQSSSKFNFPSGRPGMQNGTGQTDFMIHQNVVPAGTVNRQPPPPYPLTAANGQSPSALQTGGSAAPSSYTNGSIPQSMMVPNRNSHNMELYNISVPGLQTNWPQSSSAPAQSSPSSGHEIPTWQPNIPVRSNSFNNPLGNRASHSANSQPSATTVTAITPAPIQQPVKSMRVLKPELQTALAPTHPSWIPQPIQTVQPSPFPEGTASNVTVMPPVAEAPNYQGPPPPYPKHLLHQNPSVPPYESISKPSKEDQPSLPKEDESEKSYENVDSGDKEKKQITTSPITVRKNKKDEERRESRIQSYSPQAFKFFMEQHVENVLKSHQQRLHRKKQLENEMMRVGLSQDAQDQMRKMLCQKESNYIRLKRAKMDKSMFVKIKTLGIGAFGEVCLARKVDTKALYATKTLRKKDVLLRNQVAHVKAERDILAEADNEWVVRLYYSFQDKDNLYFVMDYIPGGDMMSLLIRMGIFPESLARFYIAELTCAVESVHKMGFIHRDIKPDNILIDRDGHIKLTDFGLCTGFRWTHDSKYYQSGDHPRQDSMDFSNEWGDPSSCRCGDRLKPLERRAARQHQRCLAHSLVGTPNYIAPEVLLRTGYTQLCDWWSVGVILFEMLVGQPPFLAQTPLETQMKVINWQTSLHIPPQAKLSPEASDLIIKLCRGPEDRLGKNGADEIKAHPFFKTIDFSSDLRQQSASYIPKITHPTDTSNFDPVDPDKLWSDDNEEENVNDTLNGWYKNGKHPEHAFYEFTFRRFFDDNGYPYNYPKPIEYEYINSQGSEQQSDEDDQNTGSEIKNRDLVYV

Structure (SMILES)	observed	action	technique	concentration	endpoint	value
C1=C/COCc2cc(ccc2OCCN2CCCC2)Nc2nccc(n2)-c2cccc(c2)COC/1	binding	–	–	0.1 µM	remaining binding	100%
Cc1cc(-c2ccnc3[nH]cc(F)c23)cc(F)c1[C@@]1(O)[C@H](C)CN(C2CCS(=O)(=O)CC2)C[C@@H]1C	binding	–	TR-FRET	–	residence time	9.1 min
C=CC(=O)N1CCC([C@@H]2CCNc3c(C(N)=O)c(-c4ccc(Oc5ccccc5)cc4)nn32)CC1	enzyme activity	inhibitor	–	1 µM	inhibition	0%
CCCCC(=O)Nc1ccc(-c2ccc3ncn(CCC)c(=O)c3c2)cn1	binding	–	competition with immobilised ligand	0.5 µM	remaining binding	86%
CN1CCN(C(=O)c2ccc(NC(=O)Nc3ccc(N(C)c4ccnc(Nc5ccc(CS(C)(=O)=O)cc5)n4)cc3)cc2)CC1	binding	–	–	1 µM	remaining binding	68%
Cc1cc(-c2ccnc3[nH]cc(F)c23)cc(F)c1[C@@]1(O)[C@H](C)CN(C(=O)CN)C[C@@H]1C	binding	–	TR-FRET	–	residence time	7.3 min
C[C@H]1CC[C@H](n2c3cnccc3c3cnc(Nc4ccc5c(n4)CCN(C(=O)CO)C5)nc32)CC1	cell-free assay	–	–	1 µM	remaining signal	47%
CC#CC(=O)N1CCC[C@H]1c1nc(-c2ccc(C(=O)Nc3ccccn3)cc2)c2c(N)nccn12	enzyme activity	inhibitor	–	1 µM	inhibition	7%
